ChEMBL document CHEMBL4038268, “Methylpyrrole inhibitors of BET bromodomains” (Bioorg Med Chem Lett, 2017)
pEC50, pIC50, pKi: −log10 of the molar value.

Legend:
[1] = Permeability of the compound; assay type: physicochemical; details: not told; read-out: permeability
[2] = Oral bioavailability in mouse at 10 mg/kg; assay type: ADME, organism-based; details: in vivo
[3] = biological target: T1, E3 ubiquitin-protein ligase TRIM33 (Homo sapiens, UniProt Q9UPN9); experiment: Inhibition of human TRIM33-phd-bromo (D882 to A1087 residues) expressed in bacterial expression system by BROMOscan assay
T1 sequence (Q9UPN9 whole entry): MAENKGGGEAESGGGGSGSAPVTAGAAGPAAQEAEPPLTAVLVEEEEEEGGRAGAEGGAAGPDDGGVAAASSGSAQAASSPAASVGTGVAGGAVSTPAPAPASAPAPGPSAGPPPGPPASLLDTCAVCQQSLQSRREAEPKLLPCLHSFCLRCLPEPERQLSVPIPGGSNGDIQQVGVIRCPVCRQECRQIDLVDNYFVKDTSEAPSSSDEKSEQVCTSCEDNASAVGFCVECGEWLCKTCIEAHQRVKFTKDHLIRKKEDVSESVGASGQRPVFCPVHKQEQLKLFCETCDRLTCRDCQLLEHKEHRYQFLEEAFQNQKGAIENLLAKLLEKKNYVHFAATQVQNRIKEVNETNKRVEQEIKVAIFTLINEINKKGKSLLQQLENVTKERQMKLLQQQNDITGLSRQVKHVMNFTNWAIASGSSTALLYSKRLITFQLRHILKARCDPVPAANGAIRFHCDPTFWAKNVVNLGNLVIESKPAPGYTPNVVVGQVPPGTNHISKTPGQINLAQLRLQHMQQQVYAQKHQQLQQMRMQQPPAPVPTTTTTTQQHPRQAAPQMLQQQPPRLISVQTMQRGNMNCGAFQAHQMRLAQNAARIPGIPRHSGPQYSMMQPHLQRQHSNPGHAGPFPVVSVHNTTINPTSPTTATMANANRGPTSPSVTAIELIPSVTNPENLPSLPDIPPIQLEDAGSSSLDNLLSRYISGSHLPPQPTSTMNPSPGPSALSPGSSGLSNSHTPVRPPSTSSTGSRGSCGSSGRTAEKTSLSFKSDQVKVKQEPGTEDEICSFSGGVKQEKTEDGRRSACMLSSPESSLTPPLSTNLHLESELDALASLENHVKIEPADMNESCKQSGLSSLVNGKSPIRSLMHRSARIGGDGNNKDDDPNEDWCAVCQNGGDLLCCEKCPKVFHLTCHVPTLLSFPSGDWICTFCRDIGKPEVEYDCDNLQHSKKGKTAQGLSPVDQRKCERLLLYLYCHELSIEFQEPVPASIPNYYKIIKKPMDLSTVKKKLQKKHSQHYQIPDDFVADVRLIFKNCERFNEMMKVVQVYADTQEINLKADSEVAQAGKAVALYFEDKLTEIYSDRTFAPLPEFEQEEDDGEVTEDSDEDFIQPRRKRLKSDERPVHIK

[4] = biological target: T2, Bromodomain-containing protein 4 (Homo sapiens, UniProt O60885); experiment: Binding affinity to BRD4 BD1 (K57 to E168 residues) (unknown origin) after 1 hr by Alexa-647-conjugated probe based TR-FRET assay
[5] = biological target: T2, Bromodomain-containing protein 4; experiment: Binding affinity to His-tagged BRD4 BD1-BD2 (K57 to K550 residues) (unknown origin) after 1 hr by Alexa-647-conjugated probe based TR-FRET assay
[6] = biological target: T3, Transcription intermediary factor 1-alpha (Homo sapiens, UniProt O15164); experiment: Inhibition of human TRIM24-phd-bromo (P790 to P977 residues) expressed in bacterial expression system by BROMOscan assay
T3 sequence (O15164 whole entry): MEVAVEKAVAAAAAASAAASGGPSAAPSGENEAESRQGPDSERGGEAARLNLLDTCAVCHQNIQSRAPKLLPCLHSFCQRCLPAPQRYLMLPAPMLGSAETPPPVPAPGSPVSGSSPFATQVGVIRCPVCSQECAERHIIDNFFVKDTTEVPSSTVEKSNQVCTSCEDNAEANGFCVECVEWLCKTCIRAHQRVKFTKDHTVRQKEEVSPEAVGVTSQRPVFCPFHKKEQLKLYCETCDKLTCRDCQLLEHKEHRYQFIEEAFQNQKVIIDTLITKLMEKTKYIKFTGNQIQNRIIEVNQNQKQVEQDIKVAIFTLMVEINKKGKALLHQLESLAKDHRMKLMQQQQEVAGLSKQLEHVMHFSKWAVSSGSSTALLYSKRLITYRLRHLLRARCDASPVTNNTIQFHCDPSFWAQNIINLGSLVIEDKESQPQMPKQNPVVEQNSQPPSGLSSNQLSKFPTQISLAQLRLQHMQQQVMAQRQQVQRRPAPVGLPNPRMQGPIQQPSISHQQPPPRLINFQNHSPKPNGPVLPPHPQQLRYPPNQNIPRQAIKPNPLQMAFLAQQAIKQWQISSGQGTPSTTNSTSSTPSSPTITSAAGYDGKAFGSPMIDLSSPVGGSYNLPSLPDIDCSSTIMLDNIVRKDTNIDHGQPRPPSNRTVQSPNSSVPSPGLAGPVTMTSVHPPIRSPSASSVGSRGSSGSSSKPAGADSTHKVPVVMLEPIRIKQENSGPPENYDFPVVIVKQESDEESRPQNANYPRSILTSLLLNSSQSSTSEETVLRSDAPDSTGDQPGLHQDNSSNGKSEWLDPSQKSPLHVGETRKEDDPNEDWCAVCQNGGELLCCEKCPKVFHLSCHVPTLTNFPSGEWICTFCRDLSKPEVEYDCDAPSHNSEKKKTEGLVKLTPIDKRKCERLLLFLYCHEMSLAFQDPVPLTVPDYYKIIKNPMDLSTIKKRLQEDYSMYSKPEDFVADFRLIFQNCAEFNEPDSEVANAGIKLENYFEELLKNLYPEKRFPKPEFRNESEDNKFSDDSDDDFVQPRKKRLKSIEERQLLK

[7] = biological target: Bromodomain-containing protein 3 (Homo sapiens, UniProt Q15059); experiment: Binding affinity to BRD3 BD1-BD2 (P24 to P416 residues) (unknown origin) after 1 hr by Alexa-647-conjugated probe based TR-FRET assay
[8] = biological target: Bromodomain testis-specific protein (Homo sapiens, UniProt Q58F21); experiment: Binding affinity to BRDT BD1-BD2 (N21 to P380 residues) (unknown origin) after 1 hr by Alexa-647-conjugated probe based TR-FRET assay
[9] = biological target: T2, Bromodomain-containing protein 4; experiment: Binding affinity to BRD4 BD2 (E352 to M457 residues) (unknown origin) expressed in Escherichia coli BL21 (DE3) after 1 hr by Alexa-647-conjugated probe based TR-FRET assay
[10] = biological target: Bromodomain and WD repeat-containing protein 1 (Homo sapiens, UniProt Q9NSI6); experiment: Inhibition of human WDR9 bromodomain 2 (A1310 to E1430 residues) expressed in bacterial expression system by BROMOscan assay
MX1 = experiment: Antiproliferative activity against human MX1 cells incubated over 72 hrs by Cell Titre Glo luminescence assay; assay type: functional, cell-based; details: MX1, 72 h
How it was run: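 Triple-negative breast cancer line MX-1 grown 3 days with compound. Proliferation read with the CellTiter-Glo kit. EC50 is the mean of two measurements.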

Chain of Bromodomain-containing protein 3 (Q15059 whole entry, the tested form may be a part): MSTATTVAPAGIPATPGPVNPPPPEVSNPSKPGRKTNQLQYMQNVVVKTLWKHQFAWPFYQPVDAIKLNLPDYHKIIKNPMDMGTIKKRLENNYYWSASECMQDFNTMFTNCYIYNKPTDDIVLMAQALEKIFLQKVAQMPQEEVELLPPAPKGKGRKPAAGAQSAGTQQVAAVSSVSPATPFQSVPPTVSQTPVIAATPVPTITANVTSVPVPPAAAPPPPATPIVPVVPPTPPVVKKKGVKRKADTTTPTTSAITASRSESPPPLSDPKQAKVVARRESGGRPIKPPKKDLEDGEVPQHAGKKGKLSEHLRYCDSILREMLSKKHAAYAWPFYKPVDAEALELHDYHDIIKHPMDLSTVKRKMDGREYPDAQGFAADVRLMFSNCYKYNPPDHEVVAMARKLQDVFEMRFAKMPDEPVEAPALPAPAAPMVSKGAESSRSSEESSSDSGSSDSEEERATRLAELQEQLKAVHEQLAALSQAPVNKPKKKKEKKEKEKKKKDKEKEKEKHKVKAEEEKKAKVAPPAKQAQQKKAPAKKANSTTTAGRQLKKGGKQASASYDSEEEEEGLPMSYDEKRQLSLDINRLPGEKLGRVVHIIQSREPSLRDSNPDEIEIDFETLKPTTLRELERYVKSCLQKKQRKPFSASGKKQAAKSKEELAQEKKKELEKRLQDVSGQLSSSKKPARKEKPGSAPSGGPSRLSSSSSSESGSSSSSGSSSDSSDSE
Chain of Bromodomain and WD repeat-containing protein 1 (Q9NSI6 whole entry, the tested form may be a part): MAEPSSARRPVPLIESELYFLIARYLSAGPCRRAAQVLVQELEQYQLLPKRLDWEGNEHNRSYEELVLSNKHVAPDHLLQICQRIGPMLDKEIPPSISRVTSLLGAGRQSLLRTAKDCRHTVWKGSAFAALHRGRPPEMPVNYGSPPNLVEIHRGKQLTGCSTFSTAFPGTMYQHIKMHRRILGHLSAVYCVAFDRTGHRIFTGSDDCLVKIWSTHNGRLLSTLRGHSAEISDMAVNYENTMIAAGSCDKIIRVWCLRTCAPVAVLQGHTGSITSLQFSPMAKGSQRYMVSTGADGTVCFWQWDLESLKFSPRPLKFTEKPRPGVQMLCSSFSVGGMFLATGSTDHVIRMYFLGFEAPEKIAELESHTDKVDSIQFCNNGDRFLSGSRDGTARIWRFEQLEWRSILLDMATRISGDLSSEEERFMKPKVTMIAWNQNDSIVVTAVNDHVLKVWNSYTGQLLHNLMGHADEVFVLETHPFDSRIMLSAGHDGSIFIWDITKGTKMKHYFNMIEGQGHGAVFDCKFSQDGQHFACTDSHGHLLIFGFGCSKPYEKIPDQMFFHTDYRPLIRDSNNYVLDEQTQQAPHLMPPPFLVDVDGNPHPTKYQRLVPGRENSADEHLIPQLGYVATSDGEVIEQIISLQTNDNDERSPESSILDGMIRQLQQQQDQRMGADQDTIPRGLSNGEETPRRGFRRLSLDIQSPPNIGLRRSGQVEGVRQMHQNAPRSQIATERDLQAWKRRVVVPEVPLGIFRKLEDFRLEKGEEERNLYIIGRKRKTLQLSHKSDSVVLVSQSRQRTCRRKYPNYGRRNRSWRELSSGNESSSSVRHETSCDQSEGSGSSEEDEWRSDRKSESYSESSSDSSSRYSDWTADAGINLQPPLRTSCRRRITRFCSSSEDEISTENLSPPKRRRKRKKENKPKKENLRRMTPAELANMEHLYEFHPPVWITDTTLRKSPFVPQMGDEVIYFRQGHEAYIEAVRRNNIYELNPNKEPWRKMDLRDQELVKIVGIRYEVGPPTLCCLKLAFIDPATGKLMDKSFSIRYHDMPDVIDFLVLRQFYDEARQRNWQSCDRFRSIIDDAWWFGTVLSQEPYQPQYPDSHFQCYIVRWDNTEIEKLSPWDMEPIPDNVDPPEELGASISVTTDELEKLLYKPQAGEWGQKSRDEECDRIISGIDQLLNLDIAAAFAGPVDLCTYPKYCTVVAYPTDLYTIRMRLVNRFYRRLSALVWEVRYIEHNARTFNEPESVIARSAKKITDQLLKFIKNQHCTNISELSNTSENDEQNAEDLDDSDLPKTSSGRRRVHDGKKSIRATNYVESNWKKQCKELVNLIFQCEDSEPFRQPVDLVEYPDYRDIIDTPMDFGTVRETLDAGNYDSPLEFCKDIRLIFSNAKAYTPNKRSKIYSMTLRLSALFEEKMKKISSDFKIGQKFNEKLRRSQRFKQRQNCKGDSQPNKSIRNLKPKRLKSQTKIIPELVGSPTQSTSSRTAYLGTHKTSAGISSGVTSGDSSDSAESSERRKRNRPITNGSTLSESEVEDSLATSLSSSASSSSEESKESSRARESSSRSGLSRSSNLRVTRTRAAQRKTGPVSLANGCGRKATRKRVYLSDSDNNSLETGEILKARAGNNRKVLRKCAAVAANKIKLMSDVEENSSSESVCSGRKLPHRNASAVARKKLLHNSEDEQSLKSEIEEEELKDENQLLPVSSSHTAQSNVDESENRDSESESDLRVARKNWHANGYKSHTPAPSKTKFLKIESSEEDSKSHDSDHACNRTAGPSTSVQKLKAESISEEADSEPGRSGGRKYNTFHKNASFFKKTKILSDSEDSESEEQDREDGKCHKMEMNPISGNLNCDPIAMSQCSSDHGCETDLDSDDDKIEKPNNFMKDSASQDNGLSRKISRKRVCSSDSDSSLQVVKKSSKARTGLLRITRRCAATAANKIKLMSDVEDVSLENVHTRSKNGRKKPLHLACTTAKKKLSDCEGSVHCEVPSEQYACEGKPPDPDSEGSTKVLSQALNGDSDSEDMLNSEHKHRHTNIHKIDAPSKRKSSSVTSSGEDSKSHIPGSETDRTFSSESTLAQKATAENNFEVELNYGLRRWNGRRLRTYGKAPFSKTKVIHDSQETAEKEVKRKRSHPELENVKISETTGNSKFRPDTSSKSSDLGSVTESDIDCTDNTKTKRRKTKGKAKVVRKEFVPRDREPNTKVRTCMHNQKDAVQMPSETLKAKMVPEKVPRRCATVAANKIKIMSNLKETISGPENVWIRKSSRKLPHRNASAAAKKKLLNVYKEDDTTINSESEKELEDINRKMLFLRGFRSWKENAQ

SMILES: Cn1cc(-c2cc(S(C)(=O)=O)ccc2Oc2ccc(F)cc2F)c2cc[nH]c(=O)c21
- Papp [1]: 35 ×10⁻⁶ cm/s
- bioavailability [2]: 57%
- pIC50 [3]: < 5.00
- pKi [4]: 7.11
- pKi [5]: 7.01
- pIC50 [6]: 5.00
- pKi [7]: 6.54
- pKi [8]: 6.31
- pKi [9]: 6.55
- pIC50 [10]: < 5.00
- pEC50 (MX1): 6.96

SMILES: Cc1[nH]c(-c2cc(NS(C)(=O)=O)ccc2Oc2ccccc2)c2c1C(=O)CCC2
- Papp [1]: 27 ×10⁻⁶ cm/s
- bioavailability [2]: 30%
- pIC50 [3]: < 5.00
- pKi [4]: 7.74
- pKi [5]: 7.48
- pIC50 [6]: < 5.00
- pKi [7]: 7.46
- pKi [8]: 6.96
- pKi [9]: 7.42
- pIC50 [10]: 5.00
- pEC50 (MX1): 6.80

SMILES: Cc1[nH]c(-c2cc(S(C)(=O)=O)ccc2Oc2ccc(F)cc2F)c2c1C(=O)NCC2
- Papp [1]: 22 ×10⁻⁶ cm/s
- bioavailability [2]: 32%
- pIC50 [3]: < 5.00
- pKi [4]: 7.47
- pKi [5]: 6.52
- pIC50 [6]: < 5.00
- pKi [7]: 6.96
- pKi [8]: 6.85
- pKi [9]: 7.42
- pIC50 [10]: < 5.00
- pEC50 (MX1): 6.05
